Test results: ChEMBL document CHEMBL1165950, “Design and synthesis of new potent anticancer pyrazoles with high FLT3 kinase inhibitory selectivity” (Bioorg Med Chem, 2010)

Experiments:
Assay type in all cases: functional
HCT-15 = assay: Cytotoxicity against human HCT15 cells assessed as cell growth at 100 nM after 48 hrs by sulforhodamine B assay; settings: HCT-15, 48 h, read-out: Activity
MDA-MB-435 = assay: Cytotoxicity against human MDA-MB-435 cells assessed as cell growth at 100 nM after 48 hrs by sulforhodamine B assay; settings: MDA-MB-435, 48 h, read-out: Activity
SK-MEL-2 = assay: Cytotoxicity against human SK-MEL-2 cells assessed as cell growth at 100 nM after 48 hrs by sulforhodamine B assay; settings: SK-MEL-2, 48 h, read-out: Activity
OVCAR-4 [1] = assay: Cytotoxicity against human OVCAR4 cells assessed as cell growth at 100 nM after 48 hrs by sulforhodamine B assay; settings: OVCAR-4, 48 h, read-out: Activity
CCRF-CEM = assay: Cytotoxicity against human CCRF-CEM cells assessed as cell growth at 0.01 uM after 48 hrs by sulforhodamine B assay; settings: read-out: Activity
Summary of the method: (§1)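 NCI-60 five-dose screen. Cells were grown in RPMI 1640 with 5% FBS and 2 mM L-glutamine, plated at 5000–40,000 cells/well and preincubated for 24 h. Time-zero plates were TCA-fixed. DMSO-solubilized drug was added at five concentrations (10-fold or ½-log serial dilutions) for 48 h at 37 °C, 5% CO2. Cells were TCA-fixed, stained with 0.4% SRB and read at 515 nm. Percent growth used time-zero, control and test absorbances.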

SF-539 = assay: Cytotoxicity against human SF539 cells assessed as cell growth at 10 uM; settings: read-out: Activity
Summary of the method: (§2)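 NCI-60 screen: cells grown in RPMI 1640 with 5% FBS and 2 mM L-glutamine, plated at 5000–40,000 cells/well according to doubling time, and preincubated 24 h at 37 °C, 5% CO2. The single 10 µM dose (DMSO stock) was added, then incubated 48 h. Cells were TCA-fixed and stained with 0.4% SRB, read at 515 nm, and growth % calculated against time-zero and control plates.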

UACC-62 = assay: Cytotoxicity against human UACC62 cells assessed as cell growth at 10 uM; settings: read-out: Activity; summary of the method: as §2
MDA-MB-468 = assay: Cytotoxicity against human MDA-MB-468 cells assessed as cell growth at 10 uM; settings: read-out: Activity; summary of the method: as §2
HCT-116 = assay: Cytotoxicity against human HCT116 cells assessed as cell growth at 1 uM after 48 hrs by sulforhodamine B assay; settings: HCT-116, 48 h, read-out: Activity
SF-295 = assay: Cytotoxicity against human SF295 cells assessed as cell growth at 0.01 uM after 48 hrs by sulforhodamine B assay; settings: SF-295, 48 h, read-out: Activity
OVCAR-3 = assay: Cytotoxicity against human OVCAR-3 cells assessed as cell growth at 0.01 uM after 48 hrs by sulforhodamine B assay; settings: OVCAR-3, 48 h, read-out: Activity
A498 = assay: Cytotoxicity against human A498 cells assessed as cell growth at 0.01 uM after 48 hrs by sulforhodamine B assay; settings: A498, 48 h, read-out: Activity; summary of the method: as §1
NCI-H460 = assay: Cytotoxicity against human NCI-H460 cells assessed as cell growth at 0.001 uM after 48 hrs by sulforhodamine B assay; settings: NCI-H460, 48 h, read-out: Activity
OVCAR-5 = assay: Cytotoxicity against human OVCAR5 cells assessed as cell growth at 0.001 uM after 48 hrs by sulforhodamine B assay; settings: OVCAR-5, 48 h, read-out: Activity
UO-31 = assay: Cytotoxicity against human UO31 cells assessed as cell growth at 0.001 uM after 48 hrs by sulforhodamine B assay; settings: UO-31, 48 h, read-out: Activity
HOP-62 [2] = assay: Growth inhibition of human HOP62 cells after 48 hrs by sulforhodamine B assay; settings: HOP-62, 48 h
Summary of the method: (§3)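 NCI 60-cell screen, five-dose mode. Cells grown in RPMI 1640 with 5% FBS and 2 mM L-glutamine and plated at 5000-40,000 cells/well according to doubling time. After 24 h preincubation, a Tz plate was TCA-fixed. Five concentrations (10-fold or 1/2 log dilutions) were applied for 48 h at 37 °C. SRB staining read at 515 nm. IC50 taken from [(Ti-Tz)/(C-Tz)]×100 = 50.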

MCF7 = assay: Cytotoxicity against human MCF7 cells assessed as cell growth at 0.01 uM after 48 hrs by sulforhodamine B assay; settings: MCF7, 48 h, read-out: Activity
[3] = Cytotoxicity against human RPMI8266 cells assessed as cell growth at 100 nM after 48 hrs by sulforhodamine B assay; settings: read-out: Activity
HOP-62 [4] = assay: Cytotoxicity against human HOP62 cells assessed as cell growth at 100 nM after 48 hrs by sulforhodamine B assay; settings: HOP-62, 48 h, read-out: Activity
MDA-MB-231 = assay: Growth inhibition of human MDA-MB-231 cells after 48 hrs by sulforhodamine B assay; settings: MDA-MB-231, 48 h; summary of the method: as §3
T47D = assay: Growth inhibition of human T47D cells after 48 hrs by sulforhodamine B assay; summary of the method: as §3
K562 = assay: Cytotoxicity against human K562 cells assessed as cell growth at 10 uM; settings: read-out: Activity
Summary of the method: (§4)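 Single-dose NCI-60 screen at 10 µM. Cells were grown in RPMI 1640 with 5% FBS and 2 mM L-glutamine, then treated for 48 h at 37 °C. Protein was measured by SRB staining with absorbance at 515 nm. Percentage growth was recorded, and inhibition percentage was calculated as 100 minus growth percentage.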

[5] = Cytotoxicity against human Hs 578T cells assessed as cell growth at 1 uM after 48 hrs by sulforhodamine B assay; settings: read-out: Activity
NCI-H522 = assay: Cytotoxicity against human NCI-H522 cells assessed as cell growth at 10 uM; settings: read-out: Activity; summary of the method: as §2
HCC 2998 = assay: Cytotoxicity against human HCC2998 cells assessed as cell growth at 10 uM; settings: read-out: Activity; summary of the method: as §4
NCI-H23 = assay: Cytotoxicity against human NCI-H23 cells assessed as cell growth at 10 uM after 48 hrs by sulforhodamine B assay; settings: NCI-H23, 48 h, read-out: Activity
SNB-75 = assay: Cytotoxicity against human SNB75 cells assessed as cell growth at 10 uM after 48 hrs by sulforhodamine B assay; settings: SNB-75, 48 h, read-out: Activity
U-251 = assay: Cytotoxicity against human U251 cells assessed as cell growth at 10 uM after 48 hrs by sulforhodamine B assay; settings: U-251, 48 h, read-out: Activity
OVCAR-4 [6] = assay: Cytotoxicity against human OVCAR4 cells assessed as cell growth at 10 uM after 48 hrs by sulforhodamine B assay; settings: OVCAR-4, 48 h, read-out: Activity
SK-OV-3 = assay: Cytotoxicity against human SKOV3 cells assessed as cell growth at 10 uM after 48 hrs by sulforhodamine B assay; settings: SK-OV-3, 48 h, read-out: Activity
SN12C = assay: Cytotoxicity against human SN12C cells assessed as cell growth at 10 uM after 48 hrs by sulforhodamine B assay; settings: read-out: Activity

Compound: Cc1cc(O)cc(-c2nn(CC#N)cc2-c2ccnc(-c3ccc(Oc4ccccc4)cc3)c2)c1
- growth at 0.1 µM (HCT-15): 91%
- growth at 0.1 µM (MDA-MB-435): 89%
- growth at 0.1 µM (SK-MEL-2): 101%
- growth at 0.1 µM (OVCAR-4 [1]): 106%
- growth at 0.01 µM (CCRF-CEM): 93%
- growth at 10 µM (SF-539): 75.5%
- growth at 10 µM (UACC-62): 68.1%
- growth at 10 µM (MDA-MB-468): 6.32%
- growth at 1 µM (HCT-116): -100%
- growth at 0.01 µM (SF-295): 94%
- growth at 0.01 µM (OVCAR-3): 103%
- growth at 0.01 µM (A498): 78%
- growth at 0.001 µM (NCI-H460): 100%
- growth at 0.001 µM (OVCAR-5): 72%
- growth at 0.001 µM (UO-31): 91%
- GI50 (HOP-62 [2]): 1.17 µM
- LC50 (50% lethal concentration) (HOP-62 [2]): 52.3 µM
- TGI (HOP-62 [2]): 24.7 µM
- growth at 0.01 µM (MCF7): 92%
- growth at 0.1 µM [3]: 88%
- growth at 0.1 µM (HOP-62 [4]): 101%
- GI50 (MDA-MB-231): 2.28 µM
- LC50 (MDA-MB-231): 57.7 µM
- TGI (MDA-MB-231): 7.33 µM
- GI50 (T47D): 2.04 µM
- LC50 (T47D): 39.1 µM
- TGI (T47D): 5.81 µM
- growth at 10 µM (K562): 15%
- growth at 1 µM [5]: -23%
- growth at 10 µM (NCI-H522): 36%
- growth at 10 µM (HCC 2998): 28.2%
- growth at 10 µM (NCI-H23): -75%
- growth at 10 µM (SNB-75): -98%
- growth at 10 µM (U-251): -98%
- growth at 10 µM (OVCAR-4 [6]): -83%
- growth at 10 µM (SK-OV-3): -99%
- growth at 10 µM (SN12C): -87%
